# Assay results from different studies.
# Protocols differ between the studies behind these lines.
# Target: Sodium-dependent serotonin transporter (SLC6A4, Homo sapiens, UniProt P31645)
Compound,assay,conditions,quantity,value
C[C@@H](NC(=O)[C@@H](N)Cc1ccc(O)cc1)C(=O)NCC(=O)N[C@@H](Cc1ccccc1)C(=O)N(C)CCC[C@@]1(c2ccc(F)cc2)OCc2cc(C#N)ccc21,"ligand displacement, radioligand",,Ki,0.28 µM
Clc1ccc2c(C3=CCN(CCc4c[nH]c5ccccc45)CC3)c[nH]c2c1,"ligand displacement, radioligand",cell membranes,IC50,0.0255 µM
COc1cc(C(=O)N2CC[C@@H](O)[C@@H](N)C2)cc2nc(-c3cc4ccccc4n3CC3CC3)n(C)c12,transporter uptake,,IC50,50.1 µM
CNC(C)(C)C(=O)c1ccccc1,"calcium signal, agonist, fluorescence",,EC50,12.9 µM
CCOC(=O)[C@@]12C[C@@H]1[C@@H](n1cnc3c(NC)nc(C#Cc4ccc(Cl)s4)nc31)[C@H](O)[C@@H]2O,"ligand displacement, radioligand",cell membranes,Ki,> 10 µM
OC(c1ccc(F)cc1)C(F)(F)CCN1CCC(O)(c2ccc(Cl)cc2)CC1 (racemic),"ligand displacement, radioligand",,Ki,1.99 µM
Clc1ccc2c(C3CCN(CCc4c[nH]c5ccccc45)CC3)c[nH]c2c1,"transporter uptake, inhibitor, radiometric",,Ki,0.053 µM
CNc1nc(C#Cc2ccc(Br)s2)nc2c1ncn2[C@H]1[C@H](O)[C@H](O)[C@]2(C(=O)OC)C[C@H]12,"ligand displacement, radioligand",cell membranes,Ki,> 10 µM
CN[C@@H](C)C(=O)c1ccccc1,"calcium signal, agonist, fluorescence",,EC50,15.3 µM
CNc1nc2cc(OCCCCN3CCN(c4cccc(Cl)c4Cl)CC3)ccc2s1,"ligand displacement, radioligand",,Ki,0.45 µM
CC(=O)N1C[C@@H](CCN2CC=C(c3c[nH]c4cc(Cl)ccc34)CC2)c2ccccc21,"ligand displacement, radioligand",cell membranes,IC50,0.0438 µM
C[C@H](N)Cn1ncc2ccc3c(c21)CCCO3,"ligand displacement, radioligand",,Ki,62.5 µM
CC(N)CCc1ccccc1Cl (stereo not shown),"transporter uptake, inhibitor, radiometric",,Ki,24 µM
